The source made the active and inactive calls. No cut-off for these calls is given here.

Here are results for 24 compounds from ChEMBL document CHEMBL1143754, “2-Styrylchromones: novel strong scavengers of reactive oxygen and nitrogen species” (Bioorg Med Chem, 2007).

What all share (assay type): functional
Assay [1] in a line: Nitric oxide scavenging activity assessed as inhibition of DAF2 oxidation at 250 uM. The procedure, abridged:
(§1)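 NOC-5 (10 µM final) as NO donor, DAF-2 5 µM in 50 mM KH2PO4 pH 7.4, compounds in DMSO. After 30 min at 37 °C, DAF-2T fluorescence read (ex 485/em 528 nm). Value is % inhibition of DAF-2 oxidation. Rutin control.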

The nature of assay [2]: Peroxynitrite scavenging activity assessed as inhibition of DHR oxidation in presence of NaHCo3. The procedure, abridged:
(§2)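 Parallel peroxynitrite set with 25 mM NaHCO3 added to mimic physiological CO2. Otherwise the same: 100 µM DTPA phosphate/NaCl/KCl buffer pH 7.4, DHR 5 µM, ONOO− 600 nM, compounds in DMSO. 37 °C, 2 min, fluorescence ex 485/em 528 nm. % inhibition of DHR oxidation. Four experiments in triplicate.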

Assay [3] in a line: Hypochlorous acid scavenging activity assessed as inhibition of DHR oxidation. The method, boiled down: (§3)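 HOCl made fresh by bringing 1% NaOCl to pH 6.2 with H2SO4, quantified at 235 nm. Final: DHR 5 µM, HOCl 5 µM in 100 mM phosphate pH 7.4, compounds in ethanol. Run at 37 °C; rhodamine 123 fluorescence (ex 485/em 528 nm) read immediately. % inhibition of DHR oxidation. Lipoic acid control. Four experiments in triplicate.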

Assay [4] can be described thus: Superoxide radical scavenging activity at 125 uM by NBT reduction assay. The method, boiled down:
(§4)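 Superoxide generated by NADH/PMS at room temperature. Final: NADH 166 µM, NBT 43 µM, PMS 2.7 µM in 19 mM phosphate pH 7.4; compounds in DMSO. NBT reduction to diformazan followed at 560 nm for 2 min. % inhibition. Propyl gallate control. Four experiments in triplicate.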

A short description of assay [5]: Peroxynitrite scavenging activity assessed as inhibition of DHR oxidation. The procedure, abridged:
(§5)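 Buffer of 90 mM NaCl, 50 mM Na3PO4, 5 mM KCl, pH 7.4, with 100 µM DTPA. Final: DHR 5 µM, ONOO− 600 nM, compounds in DMSO. 37 °C, fluorescence (ex 485/em 528 nm) after 2 min. % inhibition of DHR oxidation. Ebselen control. Four experiments in triplicate.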

Assay [6] is described as follows: Singlet oxygen scavenging activity at 500 uM assessed as inhibition of DHR oxidation. The procedure, abridged:
(§6)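 Singlet oxygen from thermal breakdown of the endoperoxide NDPO2 (1 mM final), with histidine 10 mM and DHR 50 µM in 100 mM phosphate pH 7.4. Compounds in DMSO. After 30 min at 37 °C, rhodamine 123 fluorescence (ex 485/em 528 nm). % inhibition of DHR oxidation. Penicillamine control. Four experiments in triplicate.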

Assay [7] is described as follows: Hydrogen peroxide scavenging activity at 250 uM by assessed as inhibition of lucigenin oxidation. The method, boiled down: (§7)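 Chemiluminescence assay of H2O2-induced lucigenin oxidation, 37 °C, 50 mM Tris-HCl pH 7.4. Final concentrations: lucigenin 0.8 mM, 1% H2O2. Compounds in DMSO at various concentrations. Signal read right after the plate goes into the reader. Reported as % inhibition of lucigenin oxidation. Ascorbic acid as positive control. Four experiments, each in triplicate.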

The nature of assay [8]: Nitric oxide scavenging activity assessed as inhibition of DAF2 oxidation. The method, boiled down: as §1
Assay [9] is described as follows: Singlet oxygen scavenging activity by assessed as inhibition of DHR oxidation. The method, boiled down:
as §6

Assay [10] can be described thus: Superoxide radical scavenging activity by NBT reduction assay. The procedure, abridged:
as §4

A short description of assay [11]: Hydrogen peroxide scavenging activity by assessed as inhibition of lucigenin oxidation. The method, boiled down: as §7
Assay [12] in a line: Hypochlorous acid scavenging activity at 50 uM assessed as inhibition of DHR oxidation. The method, boiled down: as §3
Assay [13] can be described thus: Peroxynitrite scavenging activity assessed as inhibition of DHR oxidation in presence of NaHCo3 at 62 uM. The method, boiled down:
as §2

Assay [14] can be described thus: Nitric oxide scavenging activity assessed as inhibition of DAF2 oxidation at 50 uM. The method, boiled down: as §1
Assay [15] in a line: Peroxynitrite scavenging activity assessed as inhibition of DHR oxidation at 62 uM. The procedure, abridged: as §5
Assay [16] in a line: Singlet oxygen scavenging activity at 100 uM assessed as inhibition of DHR oxidation. The procedure, abridged: as §6
Assay [17] is described as follows: Nitric oxide scavenging activity assessed as inhibition of DAF2 oxidation at 100 uM. The procedure, abridged:
as §1

Assay [18] can be described thus: Peroxynitrite scavenging activity assessed as inhibition of DHR oxidation at 500 uM. The procedure, abridged:
as §5

A short description of assay [19]: Singlet oxygen scavenging activity at 1 mM assessed inhibition of as DHR oxidation. The method, boiled down:
as §6

A short description of assay [20]: Peroxynitrite scavenging activity assessed as inhibition of DHR oxidation in presence of NaHCo3 at 500 uM. The method, boiled down: as §2
Assay [21] is described as follows: Hypochlorous acid scavenging activity at 25 uM assessed as inhibition of DHR oxidation. The procedure, abridged: as §3
The nature of assay [22]: Superoxide radical scavenging activity at 100 uM by NBT reduction assay. The method, boiled down:
as §4

The nature of assay [23]: Singlet oxygen scavenging activity at 40 uM assessed as inhibition of DHR oxidation. The method, boiled down:
as §6

The nature of assay [24]: Peroxynitrite scavenging activity assessed as inhibition of DHR oxidation in presence of NaHCo3 at 150 uM. The method, boiled down: as §2
The nature of assay [25]: Singlet oxygen scavenging activity at 200 uM assessed as inhibition of DHR oxidation. The method, boiled down:
as §6

Assay [26] in a line: Hypochlorous acid scavenging activity at 125 uM assessed as inhibition of DHR oxidation. The method, boiled down: as §3
Assay [27] in a line: Peroxynitrite scavenging activity assessed as inhibition of DHR oxidation at 150 uM. The method, boiled down: as §5
Assay [28] in a line: Hypochlorous acid scavenging activity at 100 uM assessed as inhibition of DHR oxidation. The procedure, abridged: as §3

On to `O=c1cc(-c2ccccc2)oc2cc(O)cc(O)c12` [CHRYSIN], for which the inhibition in assay [1] amounted to 20%. Moreover, the figures for the IC50 in assay [2], in assay [3] and in [5] were 140 µM, 3.9 µM and 188 µM, respectively. Besides, the outcome in [4], in assay [6] and in [7] was inactive.
As to `O=c1cc(/C=C/c2ccc(O)c(O)c2)oc2ccccc12`, the IC50 was 0.34 µM in assay [8]; 0.44 µM in [2]; 7.9 µM in assay [9]; 32.1 µM in assay [3]; 71.3 µM in assay [10]; 183 µM in assay [11]. For the same compound, the IC50 in [5] was 0.24 µM.
As to `O=c1cc(/C=C/c2ccccc2)oc2cccc(O)c12`, the inhibition in assay [12] stood at 17%. Also, the outcome in assay [13], in [14], in assay [4], in assay [15], in [16] and in assay [7] was inactive.
Take `O=c1cc(-c2ccccc2)oc2cccc(O)c12`: the outcome in [17], in [13], in [4], in assay [15], in assay [16] and in assay [7] was inactive. Moreover, the inhibition in assay [12] turned out to be 17%.
Turning to `O=c1cc(/C=C/c2ccccc2)oc2cc(O)ccc12`, the outcome in assay [1], in [18], in assay [19], in assay [20] and in [7] was inactive. In addition, the half-maximal inhibitory concentration (IC50) in [3] was 72.3 µM. This compound returned an inhibition in assay [4] of 40%.
Consider `CCCOC(=O)c1cc(O)c(O)c(O)c1` [PROPYL GALLATE], for which, in assay [10], the IC50 was 24.6 µM.
For `O=c1cc(/C=C/c2ccc(O)cc2)oc2cccc(O)c12`, the inhibition worked out at 29% in assay [21], 40% in [7] and 29% in [23]. The IC50 in assay [2] is 0.98 µM; in assay [5] it was 1.04 µM. Also, the outcome in assay [22] and in assay [14] was inactive.
Regarding `C[C@@H]1O[C@@H](OC[C@H]2O[C@@H](Oc3c(-c4ccc(O)c(O)c4)oc4cc(O)cc(O)c4c3=O)[C@H](O)[C@@H](O)[C@@H]2O)[C@H](O)[C@H](O)[C@H]1O` [RUTIN], in [8], the half-maximal inhibitory concentration (IC50) was 3.66 µM.
Consider `O=c1cc(-c2ccc(O)c(O)c2)oc2cc(O)cc(O)c12` [LUTEOLIN], for which the IC50 in assay [8] was 2.61 µM; in assay [2], 0.64 µM; in assay [9], 23.4 µM; in [3] it was 7.1 µM; in assay [10] it was 58.5 µM; in [11], 900 µM. Also, the IC50 in assay [5] turned out to be 0.3 µM.
On to `O=c1c2ccccc2[se]n1-c1ccccc1` [EBSELEN], for which the figures for the IC50 in assay [2] and in assay [5] were 4.63 µM and 0.91 µM, respectively.
In the case of `O=C1O[C@H]([C@@H](O)CO)C(O)=C1O` [ASCORBIC ACID], the IC50 in [11] came to 626 µM.
For the compound `O=C(O)CCCCC1CCSS1` (stereo not drawn) [LIPOIC ACID, ALPHA], the IC50 in assay [3] amounted to 2.4 µM.
Turning to `CC(C)(S)[C@@H](N)C(=O)O` [PENICILLAMINE], in [9], the IC50 is 4.9 µM.
Regarding `O=c1cc(-c2ccccc2)oc2cc(O)ccc12` [7-HYDROXYFLAVONE], the outcome in [1], in assay [18], in assay [19], in [20], in assay [4] and in [7] was inactive. The IC50 in [3] turned out to be 146 µM.
`O=c1cc(/C=C/c2ccc(O)c(O)c2)oc2cccc(O)c12`: the IC50 in [8] was determined as 0.24 µM; in [2], 0.51 µM; in assay [9], 4.9 µM; in assay [3] it was 16.9 µM; in [10] it was 80.4 µM; in assay [11], 48.9 µM. The 50% inhibitory concentration (IC50) in assay [5] was determined as 0.26 µM.
For `O=c1cc(/C=C/c2ccccc2)oc2ccccc12`, the outcome in assay [17], in assay [25], in [4] and in [7] was inactive. Also, the values for the inhibition in [24], in assay [26] and in [27] were 27%, 10% and 27%, respectively.
For `O=c1cc(/C=C/c2ccc(O)cc2)oc2ccccc12`, the inhibition came to 46% in assay [1], 32% in assay [4] and 34% in assay [28]. Moreover, the IC50 in assay [2] stood at 1.23 µM; in [9], 245 µM; in assay [5], 1.2 µM. The outcome in assay [7] was inactive.
Turning to `O=c1cc(-c2ccc(O)cc2)oc2cc(O)cc(O)c12` [APIGENIN], the outcome in [1] and in assay [7] was inactive. The IC50 was 21.2 µM in [2], 3.9 µM in [3] and 76.1 µM in assay [5]. For the same compound, the inhibition in assay [19] amounted to 30%; in assay [22], 35%.
As to `O=c1cc(/C=C/c2ccc(O)c(O)c2)oc2cc(O)ccc12`, the IC50 stood at 0.29 µM in assay [8]; 0.61 µM in [2]; 10.1 µM in assay [9]; 18 µM in assay [3]; 51 µM in [10]; 114 µM in [11]. Moreover, in assay [5], the IC50 was determined as 0.3 µM.
With `O=c1cc(/C=C/c2ccc(O)cc2)oc2cc(O)ccc12`, the inhibition in assay [1] was 23%. Moreover, the IC50 in [2] amounted to 1.65 µM; in [9], 266 µM; in assay [3], 92 µM; in assay [10], 66.2 µM; in assay [5], 1.4 µM. Also, the outcome in assay [7] was inactive.
On to `O=c1c(O)c(-c2ccc(O)c(O)c2)oc2cc(O)cc(O)c12` [QUERCETIN], for which the IC50 in [8] was 1.95 µM; in [2], 0.44 µM; in assay [9], 5.3 µM; in assay [3] it was 1.1 µM; in [10], 47.3 µM; in [11], 785 µM. Further, the IC50 in assay [5] worked out at 0.26 µM.
In the case of `O=c1cc(/C=C/c2ccccc2)oc2cc(O)cc(O)c12`, the IC50 in assay [8] amounted to 73.9 µM; in [2] it was 40.6 µM; in [9] it was 163 µM; in assay [3] it was 5.7 µM; in assay [5], 46.6 µM. The compound further registered an inhibition in [4] of 27%. In assay [7], the result was inactive.
In the case of `O=c1cc(/C=C/c2ccc(O)cc2)oc2cc(O)cc(O)c12`, the inhibition stood at 21% in [1] and 36% in [7]. In addition, the IC50 in assay [2] turned out to be 1.21 µM; in [9] it was 183 µM; in assay [3], 8.5 µM; in assay [10] it was 77.7 µM; in assay [5] it was 1.25 µM.
Turning to `O=c1cc(/C=C/c2ccc(O)c(O)c2)oc2cc(O)cc(O)c12`, the IC50 in assay [8] came out at 0.51 µM; in assay [2], 0.63 µM; in assay [9], 6.5 µM; in assay [3], 3.9 µM; in assay [10] it was 48.9 µM; in assay [11], 50.3 µM. For the same compound, in assay [5], the IC50 is 0.26 µM.

As a reminder, the inhibition is the change of the read-out against control, counted positive when it falls. As a reminder, the IC50 is the concentration that inhibits the measured activity by half.
